ChEMBL document CHEMBL4402517, “Rational modification of Mannich base-type derivatives as novel antichagasic compounds: Synthesis, in vitro and in vivo evaluation” (Bioorg Med Chem, 2019)
Active and inactive are the calls of the source. The rule behind the calls is not given here.

Legend:
[1] = Selectivity index, ratio of IC50 for African green monkey Vero cells to IC50 for Trypanosoma cruzi MHOM/Pe/2011/Arequipa;DTU 5; assay type: toxicity; details: read-out: Selectivity Index
Procedure, shortened: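 SI = Vero IC50 / epimastigote IC50. Vero cells were grown in RPMI-1640 with 10% FBS, seeded at 0.8 × 10^4 cells/well, exposed to 10.0–200.0 µM for 72 h, then given MTT for 4 h. Epimastigotes were grown in MTL with 10% FBS at 28 °C, 5 × 10^5/mL, exposed to 6.3–50 µM for 48 h, then resazurin for 24 h (570/600 nm). IC50s came from nonlinear regression.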

Trypanosoma cruzi [2] = experiment: (§1) Antitrypanosomal activity against Trypanosoma cruzi MHOM/Pe/2011/Arequipa;DTU 5 bloodstream trypomastigote infected in BALB/c mouse assessed as parasite-free spleen in chronic phase at 20 mg/kg/day, po administered for 5 consecutive days starting from day 70 post infection followed by cyclophosphamide induced immunosuppression on day 80 post infection measured after day 100 post infection by PCR method relative to control; assay type: functional
Procedure, shortened: (§2)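 Female BALB/c mice (10–12 weeks, three per group) were infected i.p. with 5 × 10^5 Arequipa bloodstream trypomastigotes. Dosing was oral, 20 mg/kg/day for 5 days, as a suspension in 5% DMSO/0.5% HPMC. Cyclophosphamide 200 mg/kg i.p. was given at day 80 pi. At necropsy (day 100) tissues were tested by PCR on the splice leader region (primers TC/TC1, 300 bp). Scored as x/3 mice positive.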

[3] = Selectivity index, ratio of IC50 for African green monkey Vero cells to IC50 for Trypanosoma cruzi TINF/CH/1956/Tulahuen;DTU 6 amastigote forms; assay type: toxicity; details: read-out: Selectivity Index
Procedure, shortened: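 Vero cells (1 × 10^4/well) were infected with trypomastigotes at MOI 10:1 for 24 h and washed with PBS. They were then exposed to 3.1–50 µM for 72 h at 37 °C in 5% CO2, and amastigotes were counted after Giemsa staining. Triplicates in two determinations; nonlinear regression.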

Trypanosoma cruzi [4] = experiment: as §1, with “bone marrow” for “spleen”; assay type: functional; procedure, shortened: as §2
[5] = (§3) Toxicity in BALB/c mouse infected with Trypanosoma cruzi MHOM/Pe/2011/Arequipa;DTU 5 bloodstream trypomastigote assessed as decrease in serum urea level in acute phase at 20 mg/kg/day, po administered for 5 consecutive days starting from day 8 post infection and measured at day 14 post infection by biochemical analysis relative to control; assay type: organism-based; set-up: scale not given: the % may be the effect or the level left; details: in vivo
Procedure, shortened: (§4)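 Female BALB/c mice (10–12 weeks, 14–20 g; groups of three) were infected i.p. with 5 × 10^5 Arequipa bloodstream trypomastigotes. Dosing was oral at 20 mg/kg/day for 5 days, from day 8 pi (acute) or day 70 pi (chronic), as a 2 mg/ml suspension in 5% DMSO/0.5% HPMC; controls received vehicle. Cyclophosphamide 200 mg/kg i.p. was given at day 80 pi. Serum was collected 2 days post-treatment and at necropsy by cardiac puncture and compared with infected untreated controls.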

Trypanosoma cruzi [6] = experiment: as §1, with “parasitemia reactivation” for “parasite-free spleen”, “infection” for “infection measured after day 100 post infection”, “Neubauer chamber” for “PCR method”; assay type: functional
Procedure, shortened: (§5)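 Female BALB/c mice (three per group) were infected i.p. with 5 × 10^5 Arequipa bloodstream trypomastigotes and treated orally at 20 mg/kg/day for 5 days (vehicle 5% DMSO/0.5% HPMC). Once parasitemia was undetectable (day 80 pi), cyclophosphamide 200 mg/kg was given i.p. Bloodstream parasites were then counted to give % reactivation versus untreated controls.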

Trypanosoma cruzi [7] = experiment: as §1, with “parasitemia reactivation” for “parasite-free spleen”, “acute” for “chronic”, “8” for “70”, “infection” for “infection measured after day 100 post infection”, “Neubauer chamber” for “PCR method”; assay type: functional; procedure, shortened: as §5
[8] = Selectivity index, ratio of IC50 for African green monkey Vero cells to IC50 for Trypanosoma cruzi IRHOD/CO/2008/SN3;DTU 1 trypomastigote forms; assay type: toxicity; details: read-out: Selectivity Index
Procedure, shortened: (§6)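 Bloodstream trypomastigotes were taken from BALB/c mice by cardiac puncture and diluted in RPMI with 10% FBS at 2 × 10^6/mL. They were incubated with 3.1–50.0 µM for 24 h at 37 °C in 5% CO2 and counted in a Neubauer chamber. Triplicate, at least three experiments; nonlinear regression.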

Trypanosoma cruzi [9] = experiment: Antitrypanosomal activity against bloodstream trypomastigote stage of Trypanosoma cruzi IRHOD/CO/2008/SN3;DTU 1 isolated from parasite infected BALB/c Albino mouse cardiac cells after 24 hrs by Neubauer chamber based cell counting method; assay type: functional, organism-based; details: IRHOD/CO/2008/SN3;DTU 1, 24 h
Procedure, shortened: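 Bloodstream trypomastigotes were taken by cardiac puncture from infected BALB/c mice and diluted in RPMI + 10% heat-inactivated FBS. At 2 × 10^6/mL they were exposed to 3.1–50.0 µM (lower where needed) for 24 h at 37 °C, 5% CO2, and counted in a Neubauer chamber. Triplicates, at least three experiments; IC50 by nonlinear regression.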

Trypanosoma cruzi [10] = experiment: Antitrypanosomal activity against Trypanosoma cruzi MHOM/Pe/2011/Arequipa;DTU 5 bloodstream trypomastigotes infected in BALB/c mouse assessed as reduction in serum Ig-G level in acute phase at 20 mg/kg/day, po administered for 5 consecutive days starting from day 8 post infection and measured at day 79 post infection by ELISA; assay type: functional, organism-based
Procedure, shortened: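 Sera came from infected BALB/c mice (three per group) dosed orally at 20 mg/kg/day for 5 days. Sampling points: 2 days after treatment, the day before immunosuppression (acute only) and necropsy day. Anti-T. cruzi IgG was measured by indirect ELISA using parasite Fe-SOD as antigen, read as OD at 492 nm.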

Trypanosoma cruzi [11] = experiment: Antitrypanosomal activity against Trypanosoma cruzi MHOM/Pe/2011/Arequipa;DTU 5 epimastigotes measured after 72 hrs by Neubauer hemocytometer; assay type: functional, organism-based; details: MHOM/Pe/2011/Arequipa;DTU 5, 72 h
Trypanosoma cruzi [12] = experiment: Antitrypanosomal activity against Trypanosoma cruzi IRHOD/CO/2008/SN3;DTU 1 amastigote forms measured after 72 hrs by Giemsa staining based assay; assay type: functional, organism-based; details: IRHOD/CO/2008/SN3;DTU 1, 72 h
Procedure, shortened: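 Vero cells (1 × 10^4/well, on coverslips) left to adhere 24 h at 37 °C, 5% CO2, then infected with trypomastigotes at MOI 10:1 for 24 h. Free parasites were removed by three PBS washes. Compounds at 3.1, 6.25, 12.5, 25 and 50 µM were incubated 72 h, and amastigotes were counted after Giemsa staining. Triplicates, two separate experiments; IC50 by nonlinear regression.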

[13] = as §3, with “increase” for “decrease”, “alanine aminotransferase” for “urea”; assay type: organism-based; details: in vivo; procedure, shortened: as §4
Trypanosoma cruzi [14] = experiment: as §1, with “adipose tissue” for “spleen”; assay type: functional; procedure, shortened: as §2
[15] = as §3, with “uric acid” for “urea”; assay type: organism-based; set-up: scale not given: the % may be the effect or the level left; details: in vivo; procedure, shortened: as §4
[16] = as §3, with “lactate dehydrogenase” for “urea”, “mg/kg/day,po” for “mg/kg/day, po”; assay type: organism-based; set-up: scale not given: the % may be the effect or the level left; details: in vivo; procedure, shortened: as §4
[17] = Selectivity index, ratio of IC50 for African green monkey Vero cells to IC50 for Trypanosoma cruzi TINF/CH/1956/Tulahuen;DTU 6 trypomastigote forms; assay type: toxicity; details: read-out: Selectivity Index; procedure, shortened: as §6

Structure (SMILES)	selectivity ratio [1]	Activity (Trypanosoma cruzi [2]) [%]	selectivity ratio [3]	Activity (Trypanosoma cruzi [4]) [%]	Activity [5]	Activity (Trypanosoma cruzi [6]) [%]	Activity (Trypanosoma cruzi [7]) [%]	selectivity ratio [8]	IC50 (Trypanosoma cruzi [9]) [µM]	Activity (Trypanosoma cruzi [10])	IC50 (Trypanosoma cruzi [11]) [µM]	IC50 (Trypanosoma cruzi [12]) [µM]	Activity [13] [%]	Activity (Trypanosoma cruzi [14]) [%]	Activity [15]	Activity [16]	selectivity ratio [17]
O=C(CCN1CCN(c2ccc(Cl)cc2)CC1)c1ccc(O)cc1	5.6	63	34.5	63	<= 10%	20	25	50.9	2	Active	18.6	4.5	> 40	63	<= 10%	<= 20%	49.6
O=C(Cn1ccnc1[N+](=O)[O-])NCc1ccccc1 [BENZNIDAZOLE]	> 7.6	38	> 51.7	38	<= 30%	40	65	> 6	33.3	Active	26.2	4.4	> 40	38	<= 30%	<= 10%	> 29.9
O=C(CCN1CCN(c2ccc(C(F)(F)F)cc2)CC1)c1ccc(O)cc1	4.7	50	27.4	50	<= 10%	30	85	51	2.1	Active	22.7	6.6	> 40	50	<= 20%	<= 20%	45.7
